We go through one compound from ChEMBL document CHEMBL2396611, “Synthesis and mechanism of hypoglycemic activity of benzothiazole derivatives” (J Med Chem, 2013).

The source made the active and inactive calls. The calls are words filed in the database; no cut-off is given here.

For data set [1], the system named is Mus musculus. The data set is described as follows: Antidiabetic activity in KKAy mouse assessed as reduction of blood glucose level at 30 to 75 mg/kg, sc bid for 4 days. In kind it is functional, organism-based. Put shortly: (§1)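 Hyperglycemic KKAy mice injected s.c. twice daily for 4 days with compound at 30 or 75 mg/kg suspended in sesame oil; controls received sesame oil (150 µl). Blood glucose measured at the indicated times, with day-zero levels taken as 100%. n=10 per group, mean ± SEM, compared with oil-treated group.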

The subject of data set [2] is Mus musculus. The data set is described as follows: Antidiabetic activity in KKAy mouse assessed as reduction of blood glucose level at 30 to 75 mg/kg, sc bid for 4 days measured on day 1 relative to control. The following applies: dose mg/kg 30-75; route subcutaneous. The arrangement: scale not given: the % may be the effect or the level left. In kind it is functional. The procedure, abridged:
as §1

In another data set the target is Cytochrome P450 2D6 (Homo sapiens, UniProt P10635). The data set is described as follows: Inhibition of CYP2D6 (unknown origin) by luminescent based assay. Type of data set: ADME.
For data set [3], the system named is L6. Kind of data set: Cytotoxicity against rat L6 cells assessed as cell viability at 25 to 200 uM after 24 hrs by MTT assay. In kind it is cell-based. The following applies: l6, 24 h.
A short description of data set [4]: Lipophilicity, log P of the compound. Type of data set: physicochemical. To be noted: octanol/water.
Data set [5] relates to Mus musculus. The data set is described as follows: Toxicity in overnight fast KKAy mouse assessed as reduction of daily food intake at 30 to 75 mg/kg, sc bid for 2 days. Type of data set: organism-based. The arrangement: dose 30-75 mg/kg, route subcutaneous. The following applies: in vivo, 48 h. Put shortly: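 Hyperglycemic KKAy mice given 30 or 75 mg/kg s.c. twice daily as a suspension in sesame oil; controls received oil (150 µl). Daily food intake recorded over the 2-day treatment; n=10 per group, mean ± SEM.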

Data set [6] concerns the target 5'-AMP-activated protein kinase catalytic subunit alpha-2 (Rattus norvegicus) (UniProt Q09137). Kind of data set: Activation of AMPK in rat L6 cells assessed as increase of [3H]dGlc uptake at 25 uM after 5 hrs relative to control. In kind it is cell-based. Put shortly: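 Fully differentiated L6 myotubes preincubated 24 h in αMEM with 2% FCS and 23.0 mmol/L D-glucose, then 4 h serum-free with 0.5% BSA. Compound or DMSO vehicle given for the indicated times or concentrations. Uptake read after 5 min at room temperature in PBS pH 7.4 with 0.1 mmol/L dGlc and 1.3 μCi/mL [3H]dGlc, by scintillation of SDS lysates. Zero-time basal rate set as 100%; n=6.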

For data set [7], the system named is L6. Kind of data set: Activation of AMPKalpha in rat L6 cells assessed as phosphorylation at Thr172 after 4 hrs by Western blot analysis. In kind it is cell-based.
Data set [8] concerns the target 5'-AMP-activated protein kinase catalytic subunit alpha-2 (Homo sapiens) (UniProt P54646). The data set is described as follows: Activation of human recombinant AMPK at 20 uM after 30 mins relative to control. Put shortly: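 Recombinant human full-length AMPK assayed with a commercial luminescent kit. Compound at 20 μM or DMSO vehicle (1% v/v) added to the reaction mix for 30 min at ambient temperature. Activity read by luminometer against a calibration curve; basal activity with DMSO set as 100%.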

The nature of data set [9]: Intrinsic clearance in BALB/c mouse liver microsomes at 2 uM. Type of data set: ADME, Microsome. The following applies: read-out: CLH.
Data set [10] concerns the target 5'-AMP-activated protein kinase catalytic subunit alpha-2 (Rattus norvegicus) (UniProt Q09137). The data set is described as follows: Activation of AMPK in rat L6 cells assessed as increase of [3H]dGlc uptake after 5 hrs in presence of Akt/PKB inhibitor 1,3-dihydro-1-(1-((4-(6-phenyl-1Himidazo[4,5-g]quinoxalin-7-yl)phenyl)methyl)-4-piperidinyl)-2H-benzimidazol-2-one trifluoroacetate salt hydrate. Type of data set: cell-based. The procedure, abridged:
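Myotubes treated with compound, insulin or vehicle in the absence or presence of 100 nM wortmannin or 100 nM Akt/PKB inhibitor, each added 30 min before compound or insulin. Compound C 5 μM was added 5 h before the uptake assay. Rate then measured by the standard 5-min [3H]dGlc uptake assay.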

The test system of data set [11] is L6. Kind of data set: Activation of AMPKalpha in rat L6 cells assessed as phosphorylation at Thr172 at 25 uM after 4 hrs by Western blot analysis relative to control. In kind it is cell-based. The procedure, abridged:
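L6 myotubes treated 4 h with increasing compound concentrations (5 to 150 μM) or DMSO. Whole-cell lysates immunoblotted for pThr172-AMPKα, AMPKα and α-tubulin; phosphorylation expressed relative to DMSO-treated control.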

The target of a further data set is Cytochrome P450 3A4 (Homo sapiens, UniProt P08684). Kind of data set: Inhibition of CYP3A4 (unknown origin) by luminescent based assay. Type of data set: ADME.
Data set [12] can be described thus: Half life in BALB/c mouse liver microsomes at 2 uM. Type of data set: ADME, Microsome.
Data set [13] has as its target 5'-AMP-activated protein kinase catalytic subunit alpha-2 (Rattus norvegicus) (UniProt Q09137). Kind of data set: Activation of AMPK in rat L6 cells assessed as increase of [3H]dGlc uptake at 25 uM after 5 hrs in presence of insulin. Type of data set: cell-based. Put shortly: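 Myotubes in serum-free αMEM with 0.5% BSA and 23.0 mM D-glucose for 9 h. Compound 25 μM or DMSO (0.1% v/v) given for the last 5 h; insulin 100 nM for the last 20 min. [3H]dGlc uptake read as 5-min PBS pulse with 0.1 mmol/L dGlc; basal rate taken as 100%.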

Data set [14] has the same target. The data set is described as follows: Activation of AMPK in rat L6 cells assessed as ACC phosphorylation at Ser79 at 250 mM after 40 mins by Western blot analysis relative to control. In kind it is cell-based. The procedure, abridged: (§2)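 Fully differentiated L6 myotubes, preincubated 3 h with or without 5 μM Compound C. Test agents: compound at 25 μM for 3 h, sorbitol 250 mM for 40 min, AICAR 4 mM for 30 min. Whole-cell lysates probed by Western blot for pSer79-ACC, ACC, pThr642-AS-160, AS-160 and α-tubulin; band densities summarized, n=3, vs respective controls.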

The next data set concerns the target Cytochrome P450 2C19 (Homo sapiens, UniProt P33261). Kind of data set: Inhibition of CYP2C19 (unknown origin) by luminescent based assay. Type of data set: ADME.
Data set [15] has as its system L6. Kind of data set: Increase of [3H]dGlc uptake in rat L6 cells after 5 hrs in presence of AMPK inhibitor compound C. In kind it is functional, cell-based. Put shortly:
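Differentiated L6 myotubes held 24 h in αMEM with 2% FCS and 23.0 mM D-glucose, then serum-free medium with 0.5% BSA for 4 h. Compound C (5 µM) added 5 h before the uptake assay, alongside 25 µM test agent. Cells rinsed in PBS, then given 0.1 mM dGlc with 1.3 µCi/mL [3H]dGlc in PBS pH 7.4 for 5 min at room temperature. Lysed in 0.1% SDS and counted by scintillation; n=6.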

Data set [16] has as its target 5'-AMP-activated protein kinase catalytic subunit alpha-2 (Rattus norvegicus) (UniProt Q09137). Kind of data set: Activation of AMPK in rat L6 cells assessed as AS-160 phosphorylation at Thr642 after 30 mins by Western blot analysis relative to control.
Data set [17] shares this target. The data set is described as follows: Activation of AMPK in rat L6 cells assessed as ACC phosphorylation at Ser79 at 25 uM after 3 hrs by Western blot analysis relative to control. Type of data set: cell-based. Put shortly: as §2
Data set [18] relates to L6. The data set is described as follows: Increase of myc-tagged GLUT1 translocation in rat L6 cell plasma membrane at 25 uM after 30 mins to 5 hrs by colorimetric analysis. Type of data set: functional, cell-based. The procedure, abridged: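 L6 lines stably carrying GLUT4myc or GLUT1myc, treated 5 h with test agent or DMSO; insulin given for 30 min. Live myotubes incubated with rabbit anti-c-Myc (1:200), washed, fixed in 3% formaldehyde, then HRP anti-rabbit IgG (1:2000). Developed with OPD and read at 492 nm to give relative surface transporter abundance.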

5'-AMP-activated protein kinase catalytic subunit alpha-2 (Rattus norvegicus), sequence (Q09137 whole entry): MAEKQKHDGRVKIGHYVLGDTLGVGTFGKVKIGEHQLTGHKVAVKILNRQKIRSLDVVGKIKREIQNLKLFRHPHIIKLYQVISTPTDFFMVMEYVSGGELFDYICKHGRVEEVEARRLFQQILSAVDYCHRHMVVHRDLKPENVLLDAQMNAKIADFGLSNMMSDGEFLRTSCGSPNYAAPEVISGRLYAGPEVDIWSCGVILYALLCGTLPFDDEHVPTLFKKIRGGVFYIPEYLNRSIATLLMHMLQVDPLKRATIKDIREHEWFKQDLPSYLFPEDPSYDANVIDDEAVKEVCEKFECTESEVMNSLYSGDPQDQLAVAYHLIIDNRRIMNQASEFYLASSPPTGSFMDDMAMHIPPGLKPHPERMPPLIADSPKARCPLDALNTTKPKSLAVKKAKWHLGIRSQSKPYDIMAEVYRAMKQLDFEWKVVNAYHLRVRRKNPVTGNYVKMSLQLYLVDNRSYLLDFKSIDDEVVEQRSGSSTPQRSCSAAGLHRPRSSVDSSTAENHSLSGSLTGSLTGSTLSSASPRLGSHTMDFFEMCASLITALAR
Cytochrome P450 2D6, sequence (P10635 whole entry): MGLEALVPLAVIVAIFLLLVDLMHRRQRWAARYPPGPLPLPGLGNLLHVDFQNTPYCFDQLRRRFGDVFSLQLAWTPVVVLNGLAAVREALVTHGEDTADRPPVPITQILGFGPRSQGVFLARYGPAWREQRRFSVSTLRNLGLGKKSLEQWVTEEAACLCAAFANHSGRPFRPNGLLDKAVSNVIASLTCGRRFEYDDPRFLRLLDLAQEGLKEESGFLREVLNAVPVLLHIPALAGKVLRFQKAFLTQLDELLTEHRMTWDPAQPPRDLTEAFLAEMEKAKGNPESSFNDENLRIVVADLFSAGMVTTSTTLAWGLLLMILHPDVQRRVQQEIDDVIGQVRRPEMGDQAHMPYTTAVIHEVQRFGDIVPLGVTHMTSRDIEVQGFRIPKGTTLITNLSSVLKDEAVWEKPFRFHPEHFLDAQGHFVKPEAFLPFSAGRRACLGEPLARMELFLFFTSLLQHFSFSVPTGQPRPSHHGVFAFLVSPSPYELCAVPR
Cytochrome P450 3A4, sequence (P08684 whole entry): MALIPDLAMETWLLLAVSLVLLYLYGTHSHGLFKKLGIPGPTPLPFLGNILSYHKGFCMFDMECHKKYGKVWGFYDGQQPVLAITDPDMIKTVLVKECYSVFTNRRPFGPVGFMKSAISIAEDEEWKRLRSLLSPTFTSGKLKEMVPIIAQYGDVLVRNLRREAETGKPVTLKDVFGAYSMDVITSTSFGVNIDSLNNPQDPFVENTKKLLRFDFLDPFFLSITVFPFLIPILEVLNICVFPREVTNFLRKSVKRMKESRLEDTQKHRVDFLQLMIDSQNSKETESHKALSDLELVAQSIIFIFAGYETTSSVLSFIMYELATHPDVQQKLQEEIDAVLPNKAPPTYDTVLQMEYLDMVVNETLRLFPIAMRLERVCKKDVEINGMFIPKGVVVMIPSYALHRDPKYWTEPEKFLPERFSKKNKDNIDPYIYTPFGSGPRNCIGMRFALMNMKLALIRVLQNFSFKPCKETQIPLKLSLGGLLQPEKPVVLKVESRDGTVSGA
Cytochrome P450 2C19, sequence (P33261 whole entry): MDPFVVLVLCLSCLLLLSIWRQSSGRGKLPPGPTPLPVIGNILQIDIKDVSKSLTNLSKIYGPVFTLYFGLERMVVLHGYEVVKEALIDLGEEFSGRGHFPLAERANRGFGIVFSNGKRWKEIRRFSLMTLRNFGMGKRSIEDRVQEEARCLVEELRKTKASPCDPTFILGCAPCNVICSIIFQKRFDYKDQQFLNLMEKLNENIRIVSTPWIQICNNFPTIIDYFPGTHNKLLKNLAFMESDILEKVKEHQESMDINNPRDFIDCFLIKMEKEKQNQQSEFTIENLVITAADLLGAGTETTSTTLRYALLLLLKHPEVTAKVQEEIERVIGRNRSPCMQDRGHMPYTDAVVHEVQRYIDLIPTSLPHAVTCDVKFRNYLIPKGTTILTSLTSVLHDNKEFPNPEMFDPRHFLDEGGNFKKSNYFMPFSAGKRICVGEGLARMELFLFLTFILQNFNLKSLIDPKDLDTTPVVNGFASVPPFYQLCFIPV
5'-AMP-activated protein kinase catalytic subunit alpha-2 (Homo sapiens), sequence (P54646 whole entry, looked up): as the sequence (Q09137 whole entry) above, with V114M, Q150H, I241V, T348S, M355S, V502F, S505T, N509S, A528V, A549T counted along it

For `CCOc1ccc2nc(SCc3nc4ccccc4s3)sc2c1`, the outcome (in the data set on Mus musculus [1]; in data set [6]; in [10]; in data set [13]) was Active. Further, the Activity in the data set on Mus musculus [2] was 30%; in the data set with L6 [3], “Non-toxic”; in the data set with Mus musculus [5], “Non-toxic”; in the data set with L6 [7], “Dose-dependent effect”. Moreover, the “inhibition (INH)” value on Cytochrome P450 2D6 was 64.4%; on Cytochrome P450 3A4 it was 77.1%; against Cytochrome P450 2C19 it was “Not Active”. The logP in data set [4] amounted to 4.34. The fold change (FC) in data set [8] was found to be 4.3; with L6 [11], 6.8; in data set [14] it was 2.56; in data set [16] it was 1.62; in data set [17] it was 1.75. For the same compound, in [9], the microsomal CLint at 2 µM came out at 692 µL/min/mg. This compound had a half-life at 2 µM in data set [12] of 2.4 min. In addition, the outcome with L6 [15] and in the data set on L6 [18] was inactive.
